From PubChem BioAssay
An excerpt weighted towards active compounds, which were near 1.6% of everything screened.
TLR4 MyD88 comp: TLR4-MyD88 interaction inhibition in cells; inhibition, % at 8.4 µM; HeLa CL3-4 TLR4/MyD88 BLA complementation, FRET ratio; 0.18% of 200,000 active; AID 861; O00206+Q99836; in the data active = inhibition above about 25%;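 also: 0% = vehicle and 100% = reference inhibitor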
TLR9-MyD88 block: TLR9-MyD88 interaction inhibition; inhibition, % at 4.98 µM; CHO BLA complementation TLR9-MyD88, CCF4 FRET ratio; 0.21% of 340,000 active;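 active = inhibition above the mean over all tested compounds plus 3 SD, cut at about 21% in these data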;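 also: 0% = DMSO only wells and 100% = clavulanate BLA inhibitor control wells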
SR-BI uptake up: enhances SR-BI lipid uptake from DiI-HDL; activation, % at 12.5 µM; 0.096% of 320,000 active; CHO ldlA[mSR-BI] cells, DiI-HDL uptake fluorescence, 3 h; 100 = double the neutral-control signal;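 active = mean replicate activation of at least 60% and every replicate at or above 60%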;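 also: 0% = median plate neutral-control signal and 100% = twice that signal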
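Material: SR-BI-overexpressing, LDLR-lacking CHO cells; schedule: compound exposure 3 h, 37 °C; reagent: DiI-labelled HDL at 10 µg/mL final; technique: bottom-read fluorescence, 550/595 nm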
Hep lipid drop: modulators of hepatic lipid droplet formation; AML12 mouse hepatocytes, oleate lipid droplets, BODIPY imaging; inhibition, % at 6.5 µM; 0.4% of 240,000 active; AID 1656;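 active = lipid droplet intensity inhibited by at least 50%, with more than 500 cells counted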
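Assay system: AML12 mouse liver cells | Compound: 6.5 µM single-point dosing | Schedule: Overnight exposure | Technique: Fluorescence imaging, 20x objective, two fields per well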
NOD2 RIPK2 PPI: NOD2-RIPK2 protein interaction inhibition. inhibition, % at 4.98 µM. 0.38% of 360,000 active. CHO BLA complementation NOD2-RIPK2, CCF4 ratio. AID 624267; in the data active = inhibition above about 21%;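 also: 0% = vehicle only and 100% = reference blocker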
Target sequence (O43353 whole entry, looked up): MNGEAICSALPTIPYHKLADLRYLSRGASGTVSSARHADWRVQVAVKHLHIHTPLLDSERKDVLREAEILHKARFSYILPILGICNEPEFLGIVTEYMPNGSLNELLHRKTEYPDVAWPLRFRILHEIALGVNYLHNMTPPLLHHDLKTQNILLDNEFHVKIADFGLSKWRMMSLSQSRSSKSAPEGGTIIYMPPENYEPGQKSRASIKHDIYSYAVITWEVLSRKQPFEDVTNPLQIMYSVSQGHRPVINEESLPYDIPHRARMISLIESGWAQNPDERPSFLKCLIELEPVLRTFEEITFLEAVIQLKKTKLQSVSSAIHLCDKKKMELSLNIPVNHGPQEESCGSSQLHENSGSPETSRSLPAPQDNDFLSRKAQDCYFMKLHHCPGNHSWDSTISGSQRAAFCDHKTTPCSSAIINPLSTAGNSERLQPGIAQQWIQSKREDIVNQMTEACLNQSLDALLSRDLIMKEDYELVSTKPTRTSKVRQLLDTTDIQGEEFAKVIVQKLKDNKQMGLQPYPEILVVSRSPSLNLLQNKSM
SR-BI DiI inh: mouse SR-BI HDL lipid transfer inhibition | ldlA[mSR-BI] CHO cells, DiI-HDL uptake fluorescence, 3 h | inhibition, % at 12.5 µM | 0.96% of 320,000 active;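 active = mean replicate inhibition of at least 70% and a set share of replicates each scoring 70 or more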;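 also: 0% = median of neutral control wells and 100% = median of positive control wells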
* hit, by the source's call; x = no result shown; ! = repeats disagree.

SMILES	TLR4 MyD88 comp	TLR9-MyD88 block	SR-BI uptake up	Hep lipid drop	NOD2 RIPK2 PPI	SR-BI DiI inh
CC(C)C1Oc2ccccc2N(CC(=O)N(Cc2ccccn2)C2CC2)C1=O (stereo unspecified)	9	-3	369*	-17	3	-369
CCOC(=O)C1CCN(C(=O)Cn2cnc3sc(C)c(S(=O)(=O)N4CCCCC4)c3c2=O)CC1	x	5	-15	-4	-10	15
O=C(CN(c1cccc(Cl)c1)S(=O)(=O)c1ccc(Cl)cc1)NCc1ccccn1	x	2	-83	-14	3	83*
O=C(CCS(=O)(=O)c1ccccc1)Nc1ccccc1-c1nc2ccccc2s1	-4	9	-72	-31	-6	72*
COc1ccc(NC(=O)NCc2cccn2C)c(OC)c1	1	-2	-85	x	-13	85*
Cc1[nH]c(C(=O)N/N=C/c2ccc(N(C)C)cc2)c(C)c1C(=O)N/N=C/c1ccc(N(C)C)cc1	-1	-12	-87	-7	-7	87*
COc1ccc(C2/C=C\CN(S(=O)(=O)c3cccc4cccnc34)CC(=O)N2Cc2ccc(F)cc2)cc1 (stereo unspecified)	x	-5	-53	-32	4	53
O=C(Nc1cccc(C(F)(F)F)c1)c1ccc2nc(-c3ccco3)c(-c3ccco3)nc2c1	-7	6	-82	20	-10	82*
COc1ccc(/C=N\NC(=O)c2ccccc2F)cc1COc1ccc(F)cc1F	x	9	6	-159	9	-6
NNC(=O)c1ccc(N2CCc3ccccc32)c([N+](=O)[O-])c1	14	5	-79	10	-4	79*
O=C(COC(=O)CCC(=O)c1ccc(Cl)cc1)NC1CC1	-21	-10	10	-5	-2	-10
COc1ccc(-c2nc(NC(C)=O)sc2-c2ccccc2)cc1	-10	-2	-68	x	0	68
Cc1ccc2c(c1)c1c3n2CC(=C2C(=O)OC(C)(C)OC2=O)NC3CCC1 (stereo unspecified)	7	16	-78	-7	18	78*
COc1ccccc1CNC(=O)COC(=O)Cc1ccc(Br)cc1	x	1	8	x	-2	-8
COc1cccc(NC(=O)CNC(=O)[C@@H]2Cc3ccccc3CN2C(=O)OC(C)(C)C)c1	x	-3	22	5	-2	-22
COc1ccc(C(O)c2ncc(-c3ccccc3C)[nH]2)cc1F (stereo unspecified)	x	x	x	x	1	x
CC(C)OC(=O)C(C)(C)Oc1ccc(C(=O)c2ccc(Cl)cc2)cc1	1	0	-93	-30	-4	93*
Cc1cc(C)n(-c2ccc(C(=O)Nc3cc(C(F)(F)F)ccc3N3CCOCC3)cc2)n1	1	12	-60	x	-8	60
COc1ccc(-c2nc(NC(=O)c3ccccc3)sc2-c2ccc([N+](=O)[O-])cc2)cc1	21	-13	-79	x	2	79*
CCc1nnc(NC(=O)c2ccc(OCc3c(C)noc3C)c(OC)c2)s1	2	2	-84	-5	-3	84*
CCOc1ccccc1NC(=O)c1csc(C)c1C	x	-10	-81	-6	-10	81*
CC1CC(C)(C)CC2(C1)NC(=O)N(CC(=O)Nc1ccc(N3CCCCC3)cc1)C2=O (stereo unspecified)	x	-6	x	-6	-1	73*
COc1cc(NC(=O)c2cc(C3CC3)on2)c(OC)cc1Cl	-10	-10	-81	x	-2	81*
CCOc1ccc(CCNC(=O)COC(=O)c2cccc(OC)c2O)cc1OCC	8	7	-10	39	-1	10
Cc1cccc(CSCc2ccc(C(=O)NC3CCCC3)o2)c1	-1	-13	9	-44	11	-9
Cc1ccc(-c2nc(N/N=C/c3ccccc3[N+](=O)[O-])c3ccccc3n2)cc1	-3	-8	-87	x	8	87*
COc1ccc(-c2cc(C(=O)Nc3nc4ccccc4s3)c3ccccc3n2)cc1OC	-4	9	-75	-1	-1	75*
COc1ccc(OC)c(NC(=O)Nc2cccc3ccccc23)c1	4	5	-67	37	-2	67
CC(C)CC(=O)Nc1ccc(S(=O)(=O)Nc2nccs2)cc1	x	4	65*	-4	-4	-65
